Columns and labels:
[1] = test system: Globisporangium ultimum; test: Antifungal activity against logarithmic phase of Pythium ultimum ATCC 58812 assessed as growth inhibition at 50 ug/ml measured at 5 days post-drug treatment; format: functional; conditions: ATCC 58812, 120 h, read-out: GI
Method in brief: (§1)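 Log-phase mycelium (from 10 mm stationary-phase disks grown on cellophane over PDA, pH 5.6, 26 ± 1 °C) moved to PDA with compound added from DMSO stock at 45 °C. Final concentrations were 10, 50 or 100 µg mL^-1, with 0.1% DMSO in test and control media. Colony diameter was read daily for 5 days, in triplicate, as % of untreated control.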

[2] = test system: Globisporangium ultimum; test: Antifungal activity against logarithmic phase of Pythium ultimum ATCC 58812 assessed as growth inhibition at 100 ug/ml measured at 5 days post-drug treatment; format: functional; conditions: ATCC 58812, 120 h, read-out: GI; method in brief: as §1
[3] = test system: Pyricularia grisea; test: microbe, parasite or virus in culture; format: functional; conditions: ATCC 64413, 120 h, read-out: GI
[4] = test system: Pyricularia grisea; test: microbe, parasite or virus in culture; format: functional; conditions: ATCC 64413, 120 h, read-out: GI; remark: listed apart in the source
[5] = test system: Botrytis cinerea; test: Antifungal activity against logarithmic phase of Botryotinia fuckeliana ATCC 48339 assessed as growth inhibition at 100 ug/ml measured at 5 days post-drug treatment; format: functional; conditions: ATCC 48339, 120 h, read-out: GI; method in brief: as §1
[6] = test system: Pyricularia grisea; test: microbe, parasite or virus in culture; format: functional; conditions: ATCC 64413, 120 h, read-out: GI; remark: listed apart in the source
[7] = test system: Pyricularia grisea; test: microbe, parasite or virus in culture; format: functional, organism-based; conditions: ATCC 64413, 120 h
[8] = test system: Globisporangium ultimum; test: Antifungal activity against logarithmic phase of Pythium ultimum Trow ATCC 58812 assessed as growth inhibition measured at 5 days post-drug treatment; format: functional, organism-based; conditions: ATCC 58812, 120 h
Method in brief: (§2)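 Log-phase mycelium grown on cellophane over PDA (pH 5.6, 26 ± 1 °C) moved to PDA containing compound at 10, 50 and 100 µg mL^-1 final, with 0.1% DMSO in test and control media. Colony diameter was measured daily for 5 days, in triplicate, relative to untreated controls. IC50 came from curves of activity (%) versus log inhibitor concentration.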

[9] = test system: Globisporangium ultimum; test: Antifungal activity against logarithmic phase of Pythium ultimum ATCC 58812 assessed as growth inhibition at 10 ug/ml measured at 5 days post-drug treatment; format: functional; conditions: ATCC 58812, 120 h, read-out: GI; method in brief: as §1
[10] = test system: Botrytis cinerea; test: Antifungal activity against logarithmic phase of Botryotinia fuckeliana ATCC 48339 assessed as growth inhibition at 10 ug/ml measured at 5 days post-drug treatment; format: functional; conditions: ATCC 48339, 120 h, read-out: GI; method in brief: as §1
[11] = test system: Botrytis cinerea; test: Antifungal activity against logarithmic phase of Botryotinia fuckeliana ATCC 48339 assessed as growth inhibition at 50 ug/ml measured at 5 days post-drug treatment; format: functional; conditions: ATCC 48339, 120 h, read-out: GI; method in brief: as §1
[12] = test system: Botrytis cinerea; test: Antifungal activity against logarithmic phase of Botryotinia fuckeliana ATCC 48339 assessed as growth inhibition measured at 5 days post-drug treatment; format: functional, organism-based; conditions: ATCC 48339, 120 h; method in brief: as §2

| Compound | inhibition of growth at 50 µg/mL [1] | inhibition of growth at 100 µg/mL [2] | inhibition of growth at 50 µg/mL [3] | inhibition of growth at 100 µg/mL [4] | inhibition of growth at 100 µg/mL [5] | inhibition of growth at 10 µg/mL [6] | IC50 [7] | IC50 [8] | inhibition of growth at 10 µg/mL [9] | inhibition of growth at 10 µg/mL [10] | inhibition of growth at 50 µg/mL [11] | IC50 [12] |
| --- | --- | --- | --- | --- | --- | --- | --- | --- | --- | --- | --- | --- |
| O=c1c2cn[nH]c2[nH]c(=S)n1-c1ccc(Br)cc1 | 22.5% | 61.8% | 18% | 20% | – | – | – | – | – | – | – | – |
| CCOC(=O)c1cn[nH]c1NC(=S)Nc1ccc(Br)cc1 | 2% | 3.1% | 27.1% | 27.2% | 16.3% | 16.1% | – | – | – | – | – | – |
| Cc1cccc2sc3nncn3c12 [TRICYCLAZOLE] | – | – | 24% | 62% | – | 0% | 474 µM | – | – | – | – | – |
| COC(=O)N(OC)c1ccccc1COc1ccn(-c2ccc(Cl)cc2)n1 [PYRACLOSTROBIN] | 100% | 100% | – | – | – | – | – | < 10 µM | 100% | – | – | – |
| O=c1c2cn[nH]c2[nH]c(=S)n1-c1ccc([N+](=O)[O-])cc1 | 8.7% | 13.7% | – | – | 2.1% | – | – | – | 4.6% | – | – | – |
| O=c1c2cn[nH]c2[nH]c(=S)n1-c1ccc(Cl)cc1 | 12.2% | 37.8% | – | – | 31.7% | – | – | – | 1.7% | – | – | – |
| CCOC(=O)c1cn[nH]c1NC(=S)Nc1ccccc1Cl | 68.7% | 70% | 60.9% | 67% | 36% | 48.7% | 48 µM | – | 66.5% | 4.3% | 30.9% | – |
| CCOC(=O)c1cn[nH]c1NC(=S)NCc1ccccc1 | 34.6% | 38.3% | 35.6% | 41.4% | 32% | 15.8% | – | – | 3.7% | 0% | 26% | – |
| Cc1onc(C(=O)NC(C)(C)C)c1C(=O)O | 15.8% | 40.2% | – | – | 18.2% | – | – | – | 9.7% | 4.3% | 13.3% | – |
| O=c1c2cn[nH]c2[nH]c(=S)n1Cc1ccccc1 | 64.6% | 78% | 23.4% | 44.4% | 31.9% | 0.5% | – | 66 µM | 44.1% | 13.5% | 23.4% | – |
| CCOC(=O)c1c[nH]nc1N=C(S)Nc1ccc(Cl)cc1 | 52.9% | 61.5% | 33.6% | 36.7% | 46.2% | 21.4% | – | – | 38% | – | 21% | – |
| Cc1c(C(=O)O)c(C(=O)NC2CC2)nn1C | 6.6% | 11.4% | 4.3% | 8.6% | 19.8% | – | – | – | – | 3% | 9.9% | – |
| Cc1c(C(=O)O)c(C(=O)NC(C)(C)C)nn1-c1ccccc1 | 82.3% | 83.4% | 3.8% | 13.9% | 60.5% | 0.6% | – | 79 µM | 12.1% | 39.5% | 43.1% | – |
| CCOC(=O)c1cn[nH]c1NC(=S)Nc1cccc(C(F)(F)F)c1 | 24.2% | 28% | 46.3% | 51% | 23.2% | 29.4% | 224 µM | – | 23% | – | – | – |
| CCOC(=O)c1cn[nH]c1NC(=S)Nc1ccc([N+](=O)[O-])cc1 | 36% | 63.4% | 15.6% | 17.7% | 37.9% | 13% | – | – | 27.2% | 13.2% | 33% | – |
| Cc1c(C(=O)O)c(C(=O)NC(C)(C)C)nn1C | 12.5% | 41.3% | 4.1% | 5.8% | 61.9% | 0.9% | – | – | – | – | 9.6% | – |
| Cc1[nH]nc(C(=O)NC2CC2)c1C(=O)O | 32.9% | 39.9% | 5.9% | 9% | 19.2% | 3.6% | – | – | 3.2% | – | 10.6% | – |
| Cc1c(C(=O)O)c(C(=O)NC(C)(C)C)nn1-c1c(Cl)cc(C(F)(F)F)cc1Cl | 37.9% | 54.7% | 20.6% | 24.4% | 27.5% | – | – | – | 1.9% | 17.3% | 22.6% | – |
| O=c1c2cn[nH]c2[nH]c(=S)n1-c1cccc(Cl)c1 | 4.1% | 10.8% | 1% | 5% | 27.3% | – | – | – | 2.2% | – | 8.5% | – |
| COC(=O)c1c(C(=O)O)nn(C)c1C | – | – | – | 8.4% | 3.3% | – | – | – | – | – | – | – |
| Cc1onc(C(=O)NC2CC2)c1C(=O)O | 46.6% | 53.5% | 2.3% | 8.97% | – | – | – | – | 46% | 3.8% | – | – |
| CCCCNC(=S)Nc1[nH]ncc1C(=O)OCC | – | 10.4% | 8.6% | 10% | 32.4% | – | – | – | – | 4.7% | 15.1% | – |
| CCNC(=S)Nc1[nH]ncc1C(=O)OCC | – | 20% | 18.1% | 28.9% | – | 13.8% | – | – | – | – | – | – |
| O=c1c2cn[nH]c2[nH]c(=S)n1-c1ccccc1Cl | – | – | – | – | 66.2% | – | – | – | – | 40% | 63.8% | 83 µM |
| COC(=O)c1c(C(=O)NC2CC2)nn(C)c1C | 4.3% | 7.7% | – | 3.4% | 3.2% | – | – | – | 4.8% | – | 4% | – |
| O=C(Nc1ccccc1)c1ccccc1I [BENODANIL] | – | – | – | – | 97.6% | – | – | – | – | 6.3% | 91.2% | 66 µM |
| CCn1c(=S)[nH]c2[nH]ncc2c1=O | – | – | 3.6% | 4.1% | – | – | – | – | – | – | – | – |
| O=c1c2cn[nH]c2[nH]c(=S)n1-c1cccc(C(F)(F)F)c1 | 34.5% | 57.8% | 1.4% | 4.1% | 7.2% | – | – | – | 17.2% | 0.5% | 1% | – |
| CCOC(=O)c1cn[nH]c1NC(=S)Nc1cccc(Cl)c1 | 38.1% | 60.8% | 18% | 26% | 76.2% | 16.6% | – | – | 32.9% | 56% | 56.8% | 31 µM |
| CCOC(=O)c1cn[nH]c1NC(=S)NC1CCCCC1 | 59% | 63.9% | 26.7% | 36% | – | 29.8% | – | – | 44.4% | – | – | – |

Source: ChEMBL document CHEMBL3045616, “Synthetic pyrazole derivatives as growth inhibitors of some phytopathogenic fungi” (J Agric Food Chem, 2007)
